# Assays:
# [1] = Cytotoxicity against human NCI-H460 cells assessed as decrease in cell viability after 72 hrs by MTT assay; type: functional, cell-based; details: NCI-H460, 72 h
# Method in brief: (§1)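 Cells kept in RPMI 1640 with 10% FBS at 37 °C, 5% CO2, passaged every 2-3 days; seeded at 5,000-7,000 cells/well and left 24 h. Compounds dissolved in 1% DMSO, diluted in fresh medium to 1, 4, 16 and 32 µM, added in sextuplicate; 72 h exposure. MTT added for 3-4 h, medium removed, DMSO added for 15 min at 37 °C, OD read at 540 nm.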
# [2] = Cytotoxicity against human NCI-H1975 cells assessed as decrease in cell viability after 72 hrs by MTT assay; type: functional, cell-based; details: NCI-H1975, 72 h; method in brief: as §1
# [3] = Cytotoxicity against human HCC827 cells assessed as decrease in cell viability after 72 hrs by MTT assay; type: functional, cell-based; details: HCC827, 72 h; method in brief: as §1
# [4] = Cytotoxicity against human A549 cells assessed as decrease in cell viability after 72 hrs by MTT assay; type: functional, cell-based; details: A549, 72 h; method in brief: as §1
# [5] = Cytotoxicity against human NCI-H226 cells assessed as cell growth at 10 uM after 48 hrs by SRB assay relative to control; type: functional; details: NCI-H226, 48 h, read-out: Activity
# [6] = Cytotoxicity against human HOP92 cells assessed as cell growth at 10 uM after 48 hrs by SRB assay relative to control; type: functional; details: HOP-92, 48 h, read-out: Activity
# [7] = Cytotoxicity against human A549 cells assessed as cell growth at 10 uM after 48 hrs by SRB assay relative to control; type: functional; details: A549, 48 h, read-out: Activity
# [8] = Cytotoxicity against human EKVX cells assessed as cell growth at 10 uM after 48 hrs by SRB assay relative to control; type: functional; details: read-out: Activity
# [9] = Cytotoxicity against human HOP62 cells assessed as cell growth at 10 uM after 48 hrs by SRB assay relative to control; type: functional; details: HOP-62, 48 h, read-out: Activity
# [10] = Cytotoxicity against human NCI-H23 cells assessed as cell growth at 10 uM after 48 hrs by SRB assay relative to control; type: functional; details: NCI-H23, 48 h, read-out: Activity
# [11] = Cytotoxicity against human NCI-H322M cells assessed as cell growth at 10 uM after 48 hrs by SRB assay relative to control; type: functional; details: read-out: Activity
# [12] = Cytotoxicity against human NCI-H460 cells assessed as cell growth at 10 uM after 48 hrs by SRB assay relative to control; type: functional; details: NCI-H460, 48 h, read-out: Activity
# [13] = Cytotoxicity against human NCI-H522 cells assessed as cell growth at 10 uM after 48 hrs by SRB assay relative to control; type: functional; details: NCI-H522, 48 h, read-out: Activity
# [14] = Aqueous solubility of the compound; type: physicochemical
# [15] = Growth inhibition of human A549 cells after 48 hrs by SRB assay; type: functional; details: A549, 48 h
# [16] = Growth inhibition of human EKVX cells after 48 hrs by SRB assay; type: functional
# [17] = Growth inhibition of human HOP62 cells after 48 hrs by SRB assay; type: functional; details: HOP-62, 48 h; for CC50: read-out: LC50 (the source's name)
# [18] = Growth inhibition of human HOP92 cells after 48 hrs by SRB assay; type: functional; details: HOP-92, 48 h
# [19] = Growth inhibition of human NCI-H226 cells after 48 hrs by SRB assay; type: functional; details: NCI-H226, 48 h
# [20] = Growth inhibition of human NCI-H23 cells after 48 hrs by SRB assay; type: functional; details: NCI-H23, 48 h
# [21] = Growth inhibition of human NCI-H322M cells after 48 hrs by SRB assay; type: functional; details: for CC50: read-out: LC50 (the source's name)
# [22] = Growth inhibition of human NCI-H460 cells after 48 hrs by SRB assay; type: functional; details: NCI-H460, 48 h
# [23] = Growth inhibition of human NCI-H522 cells after 48 hrs by SRB assay; type: functional; details: NCI-H522, 48 h; for CC50: read-out: LC50 (the source's name)
smiles,measurement,setting,value
CCc1n(Cc2ccc3ccccc3c2)c2ccccc2[n+]1Cc1ccc2ccccc2c1.[Br-],IC50,[1],3 µM
same,IC50,[2],< 1 µM
same,IC50,[3],4 µM
same,IC50,[4],3 µM
same,growth at 10 µM,[5],64.9%
same,growth at 10 µM,[6],21.9%
same,growth at 10 µM,[7],74.2%
same,growth at 10 µM,[8],76.7%
same,growth at 10 µM,[9],81.3%
same,growth at 10 µM,[10],28.8%
same,growth at 10 µM,[11],90.7%
same,growth at 10 µM,[12],53.6%
same,growth at 10 µM,[13],12.1%
same,solubility,[14],< 500 µg/mL
COCCc1n(Cc2ccc3ccccc3c2)c2ccccc2[n+]1Cc1ccc2ccccc2c1.[Br-],IC50,[1],3 µM
same,IC50,[2],2 µM
same,IC50,[3],3 µM
same,IC50,[4],3 µM
same,growth at 10 µM,[5],-7.12%
same,growth at 10 µM,[6],-53.1%
same,growth at 10 µM,[7],4.72%
same,growth at 10 µM,[8],4.7%
same,growth at 10 µM,[9],-19.1%
same,growth at 10 µM,[10],-24.3%
same,growth at 10 µM,[11],5.25%
same,growth at 10 µM,[12],-65.3%
same,growth at 10 µM,[13],-54.4%
same,solubility,[14],< 500 µg/mL
COC(=O)c1cc2c(cc1C(=O)OC)[n+](Cc1ccc3ccccc3c1)cn2Cc1ccc2ccccc2c1.[Br-],IC50,[1],26 µM
same,IC50,[2],15 µM
same,IC50,[3],20 µM
same,IC50,[4],23 µM
same,growth at 10 µM,[5],77.7%
same,growth at 10 µM,[6],84.7%
same,growth at 10 µM,[7],92.2%
same,growth at 10 µM,[8],94.3%
same,growth at 10 µM,[9],78.8%
same,growth at 10 µM,[10],93.2%
same,growth at 10 µM,[11],90.6%
same,growth at 10 µM,[12],94.5%
same,growth at 10 µM,[13],77.3%
same,solubility,[14],< 500 µg/mL
COC(=O)c1ccc2c(c1)n(Cc1ccc3ccccc3c1)c[n+]2Cc1ccc2ccccc2c1.[Br-],IC50,[1],9 µM
same,IC50,[2],7 µM
same,IC50,[3],12 µM
same,IC50,[4],16 µM
same,growth at 10 µM,[5],61.3%
same,growth at 10 µM,[6],-10.7%
same,growth at 10 µM,[7],75%
same,growth at 10 µM,[8],71%
same,growth at 10 µM,[9],63.8%
same,growth at 10 µM,[10],34.6%
same,growth at 10 µM,[11],57.2%
same,growth at 10 µM,[12],28.6%
same,growth at 10 µM,[13],26.3%
same,solubility,[14],< 500 µg/mL
COC(=O)CCc1n(Cc2ccc3ccccc3c2)c2ccccc2[n+]1Cc1ccc2ccccc2c1.[Br-],IC50,[1],4 µM
same,IC50,[2],2 µM
same,IC50,[3],4 µM
same,IC50,[4],8 µM
same,growth at 10 µM,[5],17.7%
same,growth at 10 µM,[6],-34.4%
same,growth at 10 µM,[7],38.3%
same,growth at 10 µM,[8],42.1%
same,growth at 10 µM,[9],19%
same,growth at 10 µM,[10],-7.39%
same,growth at 10 µM,[11],36.6%
same,growth at 10 µM,[12],6.29%
same,growth at 10 µM,[13],-29.4%
same,solubility,[14],< 500 µg/mL
Cc1cc2c(cc1C)[n+](Cc1ccc3ccccc3n1)cn2Cc1ccc2ccccc2n1.[Cl-],GI50,[15],2.83 µM
same,LC50,[15],63.5 µM
same,TGI,[15],13 µM
same,IC50,[1],2 µM
same,IC50,[2],< 1 µM
same,IC50,[3],3 µM
same,IC50,[4],4 µM
same,growth at 10 µM,[5],9.61%
same,growth at 10 µM,[6],-27.3%
same,growth at 10 µM,[7],30.4%
same,growth at 10 µM,[8],39.6%
same,growth at 10 µM,[9],4.38%
same,growth at 10 µM,[10],1.58%
same,growth at 10 µM,[11],36%
same,growth at 10 µM,[12],0.34%
same,GI50,[16],2.29 µM
same,LC50,[16],66 µM
same,TGI,[16],11.1 µM
same,GI50,[17],1.27 µM
same,TGI,[17],3.13 µM
same,CC50,[17],7.72 µM
same,GI50,[18],0.484 µM
same,LC50,[18],5.22 µM
same,TGI,[18],2 µM
same,GI50,[19],1.59 µM
same,LC50,[19],> 100 µM
same,TGI,[19],4.01 µM
same,GI50,[20],0.736 µM
same,LC50,[20],29.6 µM
same,TGI,[20],3.53 µM
same,GI50,[21],1.37 µM
same,TGI,[21],8.62 µM
same,CC50,[21],30.5 µM
same,GI50,[22],0.63 µM
same,LC50,[22],6.2 µM
same,TGI,[22],2.21 µM
same,GI50,[23],0.704 µM
same,TGI,[23],2.47 µM
same,CC50,[23],6.89 µM
same,solubility,[14],1400 µg/mL
[Cl-].c1ccc2nc(Cn3c[n+](Cc4ccc5ccccc5n4)c4ccccc43)ccc2c1,GI50,[15],11.6 µM
same,LC50,[15],58 µM
same,TGI,[15],25.9 µM
same,IC50,[1],4 µM
same,IC50,[2],3 µM
same,IC50,[3],6 µM
same,IC50,[4],10 µM
same,growth at 10 µM,[5],37.1%
same,growth at 10 µM,[6],-8.16%
same,growth at 10 µM,[7],54%
same,growth at 10 µM,[8],74.7%
same,growth at 10 µM,[9],53.8%
same,growth at 10 µM,[10],32%
same,growth at 10 µM,[11],78.1%
same,growth at 10 µM,[12],32.4%
same,GI50,[16],5.7 µM
same,LC50,[16],72.1 µM
same,TGI,[16],23.7 µM
same,GI50,[17],2.97 µM
same,TGI,[17],13.7 µM
same,CC50,[17],41 µM
same,GI50,[18],0.93 µM
same,LC50,[18],25 µM
same,TGI,[18],4.3 µM
same,GI50,[19],4.13 µM
same,LC50,[19],78.2 µM
same,TGI,[19],20.4 µM
same,GI50,[20],1.47 µM
same,LC50,[20],49.4 µM
same,TGI,[20],10.3 µM
same,GI50,[21],3.68 µM
same,TGI,[21],17.1 µM
same,CC50,[21],43.5 µM
same,GI50,[22],2.8 µM
same,LC50,[22],41.8 µM
same,TGI,[22],12.3 µM
same,GI50,[23],1.56 µM
same,TGI,[23],9.72 µM
same,CC50,[23],44.7 µM
same,solubility,[14],2400 µg/mL
CCCCCCCc1n(Cc2ccc3ccccc3c2)c2ccccc2[n+]1Cc1ccc2ccccc2c1.[Br-],IC50,[1],< 1 µM
same,IC50,[2],< 1 µM
same,IC50,[3],< 1 µM
same,IC50,[4],< 1 µM
same,growth at 10 µM,[5],-70.8%
same,growth at 10 µM,[6],-84.4%
same,growth at 10 µM,[7],-77.5%
same,growth at 10 µM,[8],-73.5%
same,growth at 10 µM,[9],-70.6%
same,growth at 10 µM,[10],-76.9%
same,growth at 10 µM,[11],-86%
same,growth at 10 µM,[12],-73%
same,growth at 10 µM,[13],-81.1%
same,solubility,[14],< 500 µg/mL
OCCCc1n(Cc2ccc3ccccc3n2)c2ccccc2[n+]1Cc1ccc2ccccc2n1.[Cl-],IC50,[1],11 µM
same,IC50,[2],7 µM
same,IC50,[3],17 µM
same,IC50,[4],25 µM
same,growth at 10 µM,[5],79.8%
same,growth at 10 µM,[6],47.9%
same,growth at 10 µM,[7],93.2%
same,growth at 10 µM,[8],97.8%
same,growth at 10 µM,[9],87.5%
same,growth at 10 µM,[10],75%
same,growth at 10 µM,[11],91.7%
same,growth at 10 µM,[12],91.8%
same,growth at 10 µM,[13],60%
same,solubility,[14],< 500 µg/mL

# Source: ChEMBL document CHEMBL3868630, “Synthesis, anti-proliferative activity, SAR study, and preliminary in vivo toxicity study of substituted N,N'-bis(arylmethyl)benzimidazolium salts against a panel of non-small cell lung cancer cell lines” (Bioorg Med Chem, 2017)
